Measurements as given in ChEMBL document CHEMBL2203123, “Synthesis and biological evaluation of some hydrazone derivatives as new anticandidal and anticancer agents” (Eur J Med Chem, 2012).
Converted amounts (≈) assume the structure as drawn.

Test system: Salmonella typhimurium
Experiment: Genotoxicity against Salmonella typhimurium TA98 assessed as fold increase in revertants at 5 mg/ml after 90 mins by Ames MPF test in absence of S9 fraction relative to baseline
Format: toxicity, organism-based
Details: salmonella enterica subsp. enterica serovar typhimurium, 1.5 h
Procedure, shortened: (§1)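 Ames MPF fluctuation test, TA98 and TA100: overnight cultures reincubated 90 min, then exposed 90 min at 37 °C to compounds at 0.156-5 mg/mL (in DMSO) with or without 4.5% v/v S9; indicator medium added, 48 wells per sample scored yellow after 48 h, triplicate. Fold over baseline = mean positive wells / (mean of DMSO control + 1 SD).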

SMILES	fold change (FC)
Cn1nnnc1SCC(=O)N/N=C/c1ccc(O)cc1	0.26
COc1ccc(/C=N/NC(=O)CSc2nnnn2C)cc1	0.33

Test system: Candida parapsilosis
Experiment: Antifungal activity against Candida parapsilosis NRRL Y-12696 after 24 hrs by microdilution susceptibility assay
Format: functional
Details: Lodderomyces parapsilosis, NRRL Y-12696, 24 h
Procedure, shortened: (§2)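 Broth microdilution in Mueller Hinton Broth, compounds from DMSO stocks diluted serially; inocula standardized to 10^6 CFU/mL (McFarland 0.5) from overnight MHB cultures. Plates held 37 °C for 24 h; MIC taken as first well without turbidity, aided by 1% tetrazolium violet added for 3 h at 37 °C. Ketoconazole reference.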

SMILES	MIC
Cn1nnnc1SCC(=O)N/N=C/c1ccc(O)cc1	1000 µg/mL (≈ 3420 µM)
COc1ccc(/C=N/NC(=O)CSc2nnnn2C)cc1	250 µg/mL (≈ 816 µM)

Test system: Salmonella typhimurium
Experiment: Genotoxicity against Salmonella typhimurium TA100 assessed as fold increase in revertants at 1.25 mg/ml after 90 mins by Ames MPF test in absence of S9 fraction relative to baseline
Format: toxicity, organism-based
Details: salmonella enterica subsp. enterica serovar typhimurium, 1.5 h
Procedure, shortened: as §1

SMILES	fold change (FC)
Cn1nnnc1SCC(=O)N/N=C/c1ccc(O)cc1	0.91
COc1ccc(/C=N/NC(=O)CSc2nnnn2C)cc1	0.2

Test system: Candida albicans
Experiment: Antifungal activity against Candida albicans clinical isolate after 24 hrs by microdilution susceptibility assay
Format: functional
Details: not given
Procedure, shortened: as §2

SMILES	MIC
Cn1nnnc1SCC(=O)N/N=C/c1ccc(O)cc1	500 µg/mL (≈ 1710 µM)
COc1ccc(/C=N/NC(=O)CSc2nnnn2C)cc1	500 µg/mL (≈ 1630 µM)

Test system: not listed separately
Experiment: Genotoxicity against Salmonella typhimurium TA1535/pSK1002 assessed as induction ratio at 2.5 mg/ml by umuC assay in absence of S9 fraction
Format: toxicity, organism-based
Details: salmonella enterica subsp. enterica serovar typhimurium, Salmonella typhimurium TA1535/pSK1002 without S9 fraction
Procedure, shortened: (§3)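 umuC Easy CS: TA1535/pSK1002 grown overnight in ampicillin TG medium at 37 °C, then exposed 2 h at 37 °C to compounds at 5, 2.5, 1.25, 0.63 mg/mL with or without S9. Diluted into fresh medium for 2 h growth (OD600), then β-galactosidase with ONPG 30 min at 28 °C, OD420. Positive controls 2-aminoanthracene (+S9), […] (−S9).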

SMILES	fold induction at 2.5 mg/ml
Cn1nnnc1SCC(=O)N/N=C/c1ccc(O)cc1	0.979
COc1ccc(/C=N/NC(=O)CSc2nnnn2C)cc1	1.04

Test system: Salmonella typhimurium
Experiment: Genotoxicity against Salmonella typhimurium TA98 assessed as fold increase in revertants at 1.25 mg/ml after 90 mins by Ames MPF test in presence of S9 fraction relative to baseline
Format: toxicity, organism-based
Details: salmonella enterica subsp. enterica serovar typhimurium, s9, 1.5 h
Procedure, shortened: as §1

SMILES	fold change (FC)
Cn1nnnc1SCC(=O)N/N=C/c1ccc(O)cc1	0.63
COc1ccc(/C=N/NC(=O)CSc2nnnn2C)cc1	0.53

Test system: Salmonella typhimurium
Experiment: Genotoxicity against Salmonella typhimurium TA100 assessed as fold increase in revertants at 0.625 mg/ml after 90 mins by Ames MPF test in absence of S9 fraction relative to baseline
Format: toxicity, organism-based
Details: salmonella enterica subsp. enterica serovar typhimurium, 1.5 h
Procedure, shortened: as §1

SMILES	fold change (FC)
Cn1nnnc1SCC(=O)N/N=C/c1ccc(O)cc1	0.66
COc1ccc(/C=N/NC(=O)CSc2nnnn2C)cc1	0.3

Test system: Cyberlindnera jadinii
Experiment: Antifungal activity against Candida utilis NRRL Y-900 after 24 hrs by microdilution susceptibility assay
Format: functional
Details: Williopsis jadinii, NRRL Y-900, 24 h
Procedure, shortened: as §2

SMILES	MIC
Cn1nnnc1SCC(=O)N/N=C/c1ccc(O)cc1	500 µg/mL (≈ 1710 µM)
COc1ccc(/C=N/NC(=O)CSc2nnnn2C)cc1	250 µg/mL (≈ 816 µM)

Test system: Salmonella typhimurium
Experiment: Genotoxicity against Salmonella typhimurium TA98 assessed as fold increase in revertants at 0.625 mg/ml after 90 mins by Ames MPF test in presence of S9 fraction relative to baseline
Format: toxicity, organism-based
Details: salmonella enterica subsp. enterica serovar typhimurium, s9, 1.5 h
Procedure, shortened: as §1

SMILES	fold change (FC)
Cn1nnnc1SCC(=O)N/N=C/c1ccc(O)cc1	0.32
COc1ccc(/C=N/NC(=O)CSc2nnnn2C)cc1	0.32

Test system: Pichia kudriavzevii
Experiment: Antifungal activity against Candida krusei NRRL Y-7179 after 24 hrs by microdilution susceptibility assay
Format: functional
Details: NRRL Y-7179, 24 h
Procedure, shortened: as §2

SMILES	MIC
Cn1nnnc1SCC(=O)N/N=C/c1ccc(O)cc1	500 µg/mL (≈ 1710 µM)
COc1ccc(/C=N/NC(=O)CSc2nnnn2C)cc1	125 µg/mL (≈ 408 µM)

Test system: A549
Experiment: Cytotoxicity against human A549 cells after 24 hrs by XTT assay
Format: functional, cell-based
Details: A549, 24 h
Procedure, shortened: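 A549 cells in RPMI 1640 with 10% fetal calf serum, penicillin/streptomycin, 37 °C, 5% CO2; 20,000 cells/well seeded, after 24 h exposed to compounds at 0.00316 µM-10 mM for 24 h. XTT mitochondrial activity read at 480 nm (reference 680 nm) after 3 h; % inhibition per concentration, IC50 by non-linear regression.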

SMILES	IC50
Cn1nnnc1SCC(=O)N/N=C/c1ccc(O)cc1	> 10 mM
COc1ccc(/C=N/NC(=O)CSc2nnnn2C)cc1	> 10 mM

Test system: Salmonella typhimurium
Experiment: Genotoxicity against Salmonella typhimurium TA1535/pSK1002 assessed as growth factor ratio at 2.5 mg/ml by umuC assay in absence of S9 fraction
Format: toxicity, organism-based
Details: salmonella enterica subsp. enterica serovar typhimurium
Procedure, shortened: as §3

SMILES	Ratio
Cn1nnnc1SCC(=O)N/N=C/c1ccc(O)cc1	1.397
COc1ccc(/C=N/NC(=O)CSc2nnnn2C)cc1	1.166

Test system: Candida albicans
Experiment: Antifungal activity against Candida albicans ATCC 10231 after 24 hrs by microdilution susceptibility assay
Format: functional
Details: ATCC 10231, 24 h
Procedure, shortened: as §2

SMILES	MIC
Cn1nnnc1SCC(=O)N/N=C/c1ccc(O)cc1	500 µg/mL (≈ 1710 µM)
COc1ccc(/C=N/NC(=O)CSc2nnnn2C)cc1	500 µg/mL (≈ 1630 µM)

Test system: Salmonella typhimurium
Experiment: Genotoxicity against Salmonella typhimurium TA1535/pSK1002 assessed as induction ratio at 0.63 mg/ml by umuC assay in absence of S9 fraction
Format: toxicity, organism-based
Details: salmonella enterica subsp. enterica serovar typhimurium
Procedure, shortened: as §3

SMILES	Ratio
Cn1nnnc1SCC(=O)N/N=C/c1ccc(O)cc1	1.181
COc1ccc(/C=N/NC(=O)CSc2nnnn2C)cc1	1.357

Test system: Salmonella typhimurium
Experiment: Genotoxicity against Salmonella typhimurium TA98 assessed as fold increase in revertants at 1.25 mg/ml after 90 mins by Ames MPF test in absence of S9 fraction relative to baseline
Format: toxicity, organism-based
Details: salmonella enterica subsp. enterica serovar typhimurium, 1.5 h
Procedure, shortened: as §1

SMILES	fold change (FC)
Cn1nnnc1SCC(=O)N/N=C/c1ccc(O)cc1	0.13
COc1ccc(/C=N/NC(=O)CSc2nnnn2C)cc1	0.33

Test system: Salmonella typhimurium
Experiment: Genotoxicity against Salmonella typhimurium TA98 assessed as fold increase in revertants at 0.625 mg/ml after 90 mins by Ames MPF test in absence of S9 fraction relative to baseline
Format: toxicity, organism-based
Details: salmonella enterica subsp. enterica serovar typhimurium, 1.5 h
Procedure, shortened: as §1

SMILES	fold change (FC)
Cn1nnnc1SCC(=O)N/N=C/c1ccc(O)cc1	0.13
COc1ccc(/C=N/NC(=O)CSc2nnnn2C)cc1	0.65

Test system: Salmonella typhimurium
Experiment: Genotoxicity against Salmonella typhimurium TA1535/pSK1002 assessed as growth factor ratio at 0.63 mg/ml by umuC assay in presence of S9 fraction
Format: toxicity, organism-based
Details: salmonella enterica subsp. enterica serovar typhimurium
Procedure, shortened: as §3

SMILES	Ratio
Cn1nnnc1SCC(=O)N/N=C/c1ccc(O)cc1	1.13
COc1ccc(/C=N/NC(=O)CSc2nnnn2C)cc1	1.117

Test system: Salmonella typhimurium
Experiment: Genotoxicity against Salmonella typhimurium TA98 assessed as fold increase in revertants at 2.5 mg/ml after 90 mins by Ames MPF test in absence of S9 fraction relative to baseline
Format: toxicity, organism-based
Details: salmonella enterica subsp. enterica serovar typhimurium, 1.5 h
Procedure, shortened: as §1

SMILES	fold change (FC)
Cn1nnnc1SCC(=O)N/N=C/c1ccc(O)cc1	0.13
COc1ccc(/C=N/NC(=O)CSc2nnnn2C)cc1	0.33

Test system: Salmonella typhimurium
Experiment: Genotoxicity against Salmonella typhimurium TA98 assessed as fold increase in revertants at 0.156 mg/ml after 90 mins by Ames MPF test in absence of S9 fraction relative to baseline
Format: toxicity, organism-based
Details: salmonella enterica subsp. enterica serovar typhimurium, 1.5 h
Procedure, shortened: as §1

SMILES	fold change (FC)
Cn1nnnc1SCC(=O)N/N=C/c1ccc(O)cc1	0.52
COc1ccc(/C=N/NC(=O)CSc2nnnn2C)cc1	0.16

Test system: Salmonella typhimurium
Experiment: Genotoxicity against Salmonella typhimurium TA100 assessed as fold increase in revertants at 0.156 mg/ml after 90 mins by Ames MPF test in absence of S9 fraction relative to baseline
Format: toxicity, organism-based
Details: salmonella enterica subsp. enterica serovar typhimurium, 1.5 h
Procedure, shortened: as §1

SMILES	fold change (FC)
Cn1nnnc1SCC(=O)N/N=C/c1ccc(O)cc1	0.66
COc1ccc(/C=N/NC(=O)CSc2nnnn2C)cc1	0.7

Test system: Salmonella typhimurium
Experiment: Genotoxicity against Salmonella typhimurium TA98 assessed as fold increase in revertants at 0.3125 mg/ml after 90 mins by Ames MPF test in absence of S9 fraction relative to baseline
Format: toxicity, organism-based
Details: salmonella enterica subsp. enterica serovar typhimurium, 1.5 h
Procedure, shortened: as §1

SMILES	fold change (FC)
Cn1nnnc1SCC(=O)N/N=C/c1ccc(O)cc1	0.13
COc1ccc(/C=N/NC(=O)CSc2nnnn2C)cc1	0.16

Test system: Salmonella typhimurium
Experiment: Genotoxicity against Salmonella typhimurium TA1535/pSK1002 assessed as growth factor ratio at 2.5 mg/ml by umuC assay in presence of S9 fraction
Format: toxicity, organism-based
Details: salmonella enterica subsp. enterica serovar typhimurium
Procedure, shortened: as §3

SMILES	Ratio
Cn1nnnc1SCC(=O)N/N=C/c1ccc(O)cc1	1.663
COc1ccc(/C=N/NC(=O)CSc2nnnn2C)cc1	1.83

Test system: not listed separately
Experiment: Genotoxicity against Salmonella typhimurium TA1535/pSK1002 assessed as induction ratio at 1.25 mg/ml by umuC assay in presence of S9 fraction
Format: toxicity, organism-based
Details: salmonella enterica subsp. enterica serovar typhimurium, Salmonella typhimurium TA1535/pSK1002 with S9 fraction
Procedure, shortened: as §3

SMILES	fold induction at 1.25 mg/ml
Cn1nnnc1SCC(=O)N/N=C/c1ccc(O)cc1	0.699
COc1ccc(/C=N/NC(=O)CSc2nnnn2C)cc1	0.769

Test system: Salmonella typhimurium
Experiment: Genotoxicity against Salmonella typhimurium TA98 assessed as fold increase in revertants at 0.3125 mg/ml after 90 mins by Ames MPF test in presence of S9 fraction relative to baseline
Format: toxicity, organism-based
Details: salmonella enterica subsp. enterica serovar typhimurium, s9, 1.5 h
Procedure, shortened: as §1

SMILES	fold change (FC)
Cn1nnnc1SCC(=O)N/N=C/c1ccc(O)cc1	0.53
COc1ccc(/C=N/NC(=O)CSc2nnnn2C)cc1	0.84

Test system: Salmonella typhimurium
Experiment: Genotoxicity against Salmonella typhimurium TA100 assessed as fold increase in revertants at 0.3125 mg/ml after 90 mins by Ames MPF test in presence of S9 fraction relative to baseline
Format: toxicity, organism-based
Details: salmonella enterica subsp. enterica serovar typhimurium, s9, 1.5 h
Procedure, shortened: as §1

SMILES	fold change (FC)
Cn1nnnc1SCC(=O)N/N=C/c1ccc(O)cc1	0.63
COc1ccc(/C=N/NC(=O)CSc2nnnn2C)cc1	0.77

Test system: Salmonella typhimurium
Experiment: Genotoxicity against Salmonella typhimurium TA1535/pSK1002 assessed as growth factor ratio at 0.63 mg/ml by umuC assay in absence of S9 fraction
Format: toxicity, organism-based
Details: salmonella enterica subsp. enterica serovar typhimurium
Procedure, shortened: as §3

SMILES	Ratio
Cn1nnnc1SCC(=O)N/N=C/c1ccc(O)cc1	1.009
COc1ccc(/C=N/NC(=O)CSc2nnnn2C)cc1	1.028

Test system: Salmonella typhimurium
Experiment: Genotoxicity against Salmonella typhimurium TA100 assessed as fold increase in revertants at 5 mg/ml after 90 mins by Ames MPF test in presence of S9 fraction relative to baseline
Format: toxicity, organism-based
Details: salmonella enterica subsp. enterica serovar typhimurium, s9, 1.5 h
Procedure, shortened: as §1

SMILES	fold change (FC)
Cn1nnnc1SCC(=O)N/N=C/c1ccc(O)cc1	0.82
COc1ccc(/C=N/NC(=O)CSc2nnnn2C)cc1	0.5

Test system: Salmonella typhimurium
Experiment: Genotoxicity against Salmonella typhimurium TA1535/pSK1002 assessed as growth factor ratio at 5 mg/ml by umuC assay in presence of S9 fraction
Format: toxicity, organism-based
Details: salmonella enterica subsp. enterica serovar typhimurium
Procedure, shortened: as §3

SMILES	Ratio
Cn1nnnc1SCC(=O)N/N=C/c1ccc(O)cc1	2.139
COc1ccc(/C=N/NC(=O)CSc2nnnn2C)cc1	2.261
